The list is not random: actives were taken first. Their share in the collection is about 1.5%.
PPC-1+TRAIL kill – compounds killing PPC-1 cancer cells with TRAIL present (potentiator screen, no TRAIL-free arm). PPC-1 cells + TRAIL, ATPLite viability luminescence. cell killing (% activity), % at 4 µM or 5 µM. actives 0.41% (n = 220,000). AID 1443;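 active means cell killing above 50% in the first pass at 4 µM, then a duplicate retest at 5 µM averaging 50% or more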;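 further: plate controls were cells with TRAIL plus DMSO for no effect and medium-only wells lacking cells for full effect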
C8 TRAIL sens – sensitizes caspase-8 expressing cells to TRAIL; NB7+C8 cells + TRAIL, ATPlite viability luminescence; inhibition (viability loss, TRAIL sensitization), % at 10 µM; actives 1% (n = 360,000);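 active means compounds causing at least 50% loss of cell viability in the single-dose screen, relative to plate controls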
FLuc stim CS – firefly luciferase counter-screen for stimulation assays; P08659; ATPlite luciferase biochemical, luminescence, 10 min; 0 = ATP-free wells, 1 = DMSO control; activation factor at 10 µM; 200,000 tested, under 10 active; AID 1027;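 active means luciferase activation factor, scaled between plate controls, of at least 2 with compound at 10 µM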
Target sequence (P08659 whole entry, looked up): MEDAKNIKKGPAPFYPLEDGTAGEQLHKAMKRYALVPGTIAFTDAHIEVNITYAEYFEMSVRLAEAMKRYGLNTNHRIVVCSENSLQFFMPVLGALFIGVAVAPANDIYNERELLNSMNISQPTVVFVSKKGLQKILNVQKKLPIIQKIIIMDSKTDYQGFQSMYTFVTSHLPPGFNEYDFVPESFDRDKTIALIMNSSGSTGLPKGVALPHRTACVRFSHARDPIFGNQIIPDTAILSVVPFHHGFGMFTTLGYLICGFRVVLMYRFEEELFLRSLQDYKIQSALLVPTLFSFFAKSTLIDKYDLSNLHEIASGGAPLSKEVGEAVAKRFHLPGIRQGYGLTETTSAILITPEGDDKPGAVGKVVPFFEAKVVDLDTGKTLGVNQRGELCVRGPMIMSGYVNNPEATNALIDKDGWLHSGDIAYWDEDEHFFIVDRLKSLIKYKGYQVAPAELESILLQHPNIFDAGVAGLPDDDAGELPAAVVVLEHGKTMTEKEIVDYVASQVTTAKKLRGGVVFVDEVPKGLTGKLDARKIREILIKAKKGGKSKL
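Assay system – cell-free luciferase reagent · Medium – PBS-based ATP solution · Dosing – test compounds dosed from 2 mM stocks in 100% DMSO · Timing – 10 min, room temperature · Technique – light output (luminescence) · Measure – luminescence gain marking luciferase activators · Controls – No-ATP low control, compound-free enzyme-plus-ATP high control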
FLuc inhib CS – counter-screen for luciferase assay inhibitors: firefly luciferase inhibition. P08659. ATPLite firefly luciferase biochemical luminescence, 10 min. inhibition, % at 10 µM. actives 1.5% (n = 200,000);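 active means inhibition above about 50% when tested at 10 µM, limit read from the data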
* marks the source's active call; other numbers are inactive results.

For O=C(OCc1csc(-c2ccccc2)n1)c1cccs1 the results were PPC-1+TRAIL kill 13, C8 TRAIL sens 5, FLuc stim CS 0.6 and FLuc inhib CS 44.
`C=CCN(CC=C)C(=O)CCc1nnc(CCc2c[nH]c3ccccc23)o1` gave PPC-1+TRAIL kill -10, C8 TRAIL sens -4, FLuc stim CS 1.1 and FLuc inhib CS -6.
`Cc1ccc(-c2ccccc2NC(=O)CCl)o1` gave PPC-1+TRAIL kill 0, C8 TRAIL sens 48*, FLuc stim CS 1 and FLuc inhib CS -3.
Screening CCCc1cc(C(=O)Nc2nccs2)cs1 returned PPC-1+TRAIL kill 38, C8 TRAIL sens 41, FLuc stim CS 0.4 and FLuc inhib CS 61*.
`COC(=O)[C@]12CCCCC=C1N(Cc1ccc(Cl)cc1Cl)C(=O)[C@H](CC(=O)NCC1CCCCC1)C2` gave C8 TRAIL sens 3.
COc1ccc(-c2cn3nc4c(nc3n2)CCCC4)cc1 was read as PPC-1+TRAIL kill 10, C8 TRAIL sens -2, FLuc stim CS 0.3 and FLuc inhib CS 68*.
For COc1ccc(CC(N)c2csc(NC(=O)c3cc(C(C)(C)C)nn3Cc3ccccc3)n2)cc1 (configuration not stated) the results were C8 TRAIL sens 50*.
For Cc1cc(/C=C2\SC(N)=NC2=O)c(C)n1-c1ccccc1 the results were PPC-1+TRAIL kill 39, C8 TRAIL sens 42, FLuc stim CS 0.2 and FLuc inhib CS 83*.
Clc1ccc(OCc2cc(-c3ccccc3)no2)c(Cl)c1 was read as PPC-1+TRAIL kill 26, C8 TRAIL sens 44, FLuc stim CS 0.5 and FLuc inhib CS 51*.
Nc1nc2sc3c(c2cc1C(=O)N1CCOCC1)CCCC3 was read as PPC-1+TRAIL kill 1, C8 TRAIL sens -11, FLuc stim CS 1 and FLuc inhib CS 1.
For O=C(COC(=O)c1ccccc1C(=O)c1ccc(Cl)c([N+](=O)[O-])c1)NC1CC1 the results were PPC-1+TRAIL kill 9, C8 TRAIL sens 93*, FLuc stim CS 1.1 and FLuc inhib CS -8.
Screening Cc1ccc(C(=O)NCC(=O)Nc2ccc3c(c2)CCC3)cc1 returned C8 TRAIL sens -8.
Nc1nn(-c2ccccc2)c(N)c1N=Nc1ccccc1 was read as PPC-1+TRAIL kill 17, C8 TRAIL sens 24, FLuc stim CS 0.5 and FLuc inhib CS 51*.
`CSc1ccc(-c2ccco2)nn1` gave PPC-1+TRAIL kill 1, C8 TRAIL sens 15, FLuc stim CS 0.7 and FLuc inhib CS 27.
Cc1ccc2cc(C(c3nnnn3C3CCCC3)N(Cc3cccnc3)Cc3ccco3)c(=O)[nH]c2c1 (configuration not stated) was read as PPC-1+TRAIL kill 53*, C8 TRAIL sens 10, FLuc stim CS 1 and FLuc inhib CS -1.
`CCOC(=O)c1cn2nc(N3CCCCC3)ccc2n1` gave PPC-1+TRAIL kill 32 and C8 TRAIL sens 53*.
For COc1ccc(-c2cc(-c3ccc(OC)cc3)c(C#N)c(SC)n2)cc1 the results were PPC-1+TRAIL kill 3, C8 TRAIL sens 10, FLuc stim CS 1.1 and FLuc inhib CS -5.
`COc1ccc(-c2cc(-c3ccccc3)c(C#N)c(S(C)(=O)=O)n2)cc1` gave PPC-1+TRAIL kill 47, C8 TRAIL sens 78*, FLuc stim CS 1.1 and FLuc inhib CS -8.
Screening CCc1ccc(/C=C2\SC(=S)N(CCCC(=O)N3CCN(C)CC3)C2=O)cc1 returned C8 TRAIL sens 87*.
`CCOc1ccccc1CNC(=O)C1CCN(c2nn3c(=O)cc(C)nc3s2)CC1` gave C8 TRAIL sens 0.
O=C(Nc1cccc(Br)c1)Oc1cccc2cccnc12 was read as C8 TRAIL sens -5.
Screening Cc1ccc(-c2cc(C(=O)N3CCOCC3)c3ccccc3n2)o1 returned C8 TRAIL sens 24.
Screening N/C(=N\OS(=O)(=O)c1ccc(Cl)cc1)c1ccccn1 returned C8 TRAIL sens -6, FLuc stim CS 1 and FLuc inhib CS -4.
Screening COc1ccc(/C=C/C(=O)N(C)C2CCCCC2)cc1Br returned PPC-1+TRAIL kill 26, C8 TRAIL sens 1, FLuc stim CS 1 and FLuc inhib CS 1.
COc1cccc(/C=C2\CCC(C3CCCC3)C2=O)c1OC (configuration not stated) was read as C8 TRAIL sens 49*.
CC(=O)c1nn(-c2ccccc2)cc1C(=O)c1cccc(Br)c1 was read as PPC-1+TRAIL kill 2, C8 TRAIL sens -5, FLuc stim CS 1.1 and FLuc inhib CS -8.
Screening N#C/C(N=Nc1ccccc1O)=N\Nc1ccccc1O returned C8 TRAIL sens 54*.

Bioassay records (PubChem)
